Consider 29 molecules from ChEMBL document CHEMBL1134227, “The design of phenylglycine containing benzamidine carboxamides as potent and selective inhibitors of factor Xa” (Bioorg Med Chem Lett, 2001).

pKi: −log10 of the molar value. Several values for one entry are separate records, joined by “and”; a condition that tells them apart may be missing. Identical values can stand only once.

One experiment addresses Coagulation factor X (Homo sapiens, UniProt P00742). Kind of experiment: Binding affinity against human coagulation factor Xa. A digest of the protocol: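 Human fXa at 100 pM final with Pefachrome-FXA substrate, in 100 mM phosphate buffer with 0.1% bovine serum albumin at pH 7.4. Compounds were taken from Me₂SO stocks into the buffer.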
The target of another experiment is Prothrombin (Homo sapiens, UniProt P00734). Kind of experiment: Affinity for human thrombin. A digest of the protocol:
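Chromogenic assay with 1 nM human thrombin and Pefachrome-TH substrate, in 100 mM phosphate buffer with 0.1% bovine serum albumin at pH 7.4. Compounds were dissolved in Me₂SO and diluted into the buffer. Hydrolysis was followed as the rise in optical density at 405 on a microplate reader.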

Another experiment addresses Serine protease 1 (Homo sapiens, UniProt P07477). The experiment can be described thus: Binding affinity against human trypsin. A digest of the protocol:
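Human trypsin at 1 nM final with Pefachrome-TRY chromogenic substrate, in 100 mM phosphate, 0.1% bovine serum albumin, pH 7.4. Test compounds were dissolved in Me₂SO and diluted into the assay buffer. The read-out was the optical density increase at 405 from substrate cleavage.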

Serine protease 1, sequence (P07477 whole entry): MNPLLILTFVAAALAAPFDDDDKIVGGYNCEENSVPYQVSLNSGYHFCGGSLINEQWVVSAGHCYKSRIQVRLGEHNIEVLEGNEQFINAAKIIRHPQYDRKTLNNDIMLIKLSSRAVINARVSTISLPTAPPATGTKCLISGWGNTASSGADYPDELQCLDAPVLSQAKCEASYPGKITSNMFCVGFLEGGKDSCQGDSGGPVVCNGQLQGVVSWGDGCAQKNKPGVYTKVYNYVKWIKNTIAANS
Coagulation factor X, sequence (P00742 41-179 limits assumed): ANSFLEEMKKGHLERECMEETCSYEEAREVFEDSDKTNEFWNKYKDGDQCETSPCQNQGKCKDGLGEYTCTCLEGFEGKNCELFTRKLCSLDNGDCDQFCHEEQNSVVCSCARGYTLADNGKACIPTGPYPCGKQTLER
Coagulation factor X, sequence (P00742 235-488 limits assumed): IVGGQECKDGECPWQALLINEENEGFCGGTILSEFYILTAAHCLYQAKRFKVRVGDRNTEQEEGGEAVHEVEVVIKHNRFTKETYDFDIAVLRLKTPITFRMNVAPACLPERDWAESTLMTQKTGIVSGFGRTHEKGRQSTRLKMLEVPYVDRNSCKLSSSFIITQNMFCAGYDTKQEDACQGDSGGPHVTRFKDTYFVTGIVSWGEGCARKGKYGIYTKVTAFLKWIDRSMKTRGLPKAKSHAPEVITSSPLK

On to `N=C(N)c1cccc(C(=O)N[C@@H](C(=O)N2CCN(c3ccncc3)CC2)c2ccccc2)c1`, for which the pKi is 7.89 at Coagulation factor X, 4.75 at Prothrombin and 6.25 on Serine protease 1.

Take `N=C(N)c1cccc(C(=O)NC(C(=O)NCC2CCC(CN)CC2)c2ccc(-c3ccccc3)cc2)c1` (stereo unspecified): the negative logarithm of the Ki (pKi) was 6.10 on Coagulation factor X and 5.96 at Serine protease 1.

As for `CC(C)[C@H](NC(=O)c1cccc(C(=N)N)c1)C(=O)NCC1CCC(CN)CC1` (stereo partly specified), the figures for the pKi on Coagulation factor X and on Serine protease 1 were 4.42 and 4.90, respectively.

As for `N=C(N)c1cccc(C(=O)NC(C(=O)NCC2CCC(CN)CC2)c2ccc(Cl)cc2)c1` (stereo unspecified), the results for the pKi on Coagulation factor X and at Serine protease 1 were 5.60 and 5.22, respectively.

In the case of `N=C(N)c1cccc(C(=O)N[C@@H](C(=O)NCCc2ccccc2)c2ccccc2)c1`, the negative-log Ki (pKi) at Coagulation factor X was 6.07; at Prothrombin, 5.51; at Serine protease 1, 5.48.

As for `N=C(N)c1cccc(C(=O)NC(C(=O)NCC2CCC(CN)CC2)c2cccc3ccccc23)c1` (stereo unspecified), the pKi on Coagulation factor X is 7.00; on Serine protease 1 it was 5.68.

For the molecule `N=C(N)c1cccc(C(=O)N[C@@H](C(=O)N2CCC(C(=O)c3ccc(F)cc3)CC2)c2ccccc2)c1`, the pKi on Coagulation factor X is 8.00; at Prothrombin, 5.93; at Serine protease 1 it was 6.27.

Regarding `N=C(N)c1cccc(C(=O)NC(C(=O)NCC2CCC(CN)CC2)c2ccccc2)c1` (stereo unspecified), the pKi is 5.19 at Prothrombin; 5.35 and 5.25 at Serine protease 1.

Take `COc1ccc(CNC(=O)[C@H](NC(=O)c2cccc(C(=N)N)c2)c2ccccc2)cc1`: the negative logarithm of the Ki (pKi) at Coagulation factor X is 7.55; on Prothrombin, 5.64; on Serine protease 1, 5.26.

`CSCC[C@H](NC(=O)c1cccc(C(=N)N)c1)C(=O)NCC1CCC(CN)CC1` (stereo partly specified): the negative-log Ki (pKi) on Coagulation factor X was 4.98; at Serine protease 1, 5.10.

Consider `CSCC[C@@H](NC(=O)c1cccc(C(=N)N)c1)C(=O)NCC1CCC(CN)CC1` (stereo partly specified), for which the figures for the pKi at Coagulation factor X and at Serine protease 1 were 5.64 and 5.00, respectively.

`N=C(N)c1cccc(C(=O)N[C@@H](C(=O)N2CCN(Cc3ccccc3)CC2)c2ccccc2)c1`: the negative-log Ki (pKi) was 6.92 on Coagulation factor X, 5.10 at Prothrombin and 5.66 on Serine protease 1.

In the case of `N=C(N)c1cccc(C(=O)N[C@@H](C(=O)N2CCC(Cc3ccccc3)CC2)c2ccccc2)c1`, the values for the negative logarithm of the Ki (pKi) at Coagulation factor X, at Prothrombin and on Serine protease 1 were 7.52, 5.87 and 6.19, respectively.

Consider `N=C(N)c1cccc(C(=O)N[C@@H](C(=O)NCCCc2ccccc2)c2ccccc2)c1`, for which the negative-log Ki (pKi) was 6.84 at Coagulation factor X and 5.66 at Serine protease 1.

As to `N=C(N)c1cccc(C(=O)N[C@@H](C(=O)NCc2ccccc2)c2ccccc2)c1`, the pKi was 6.04 at Coagulation factor X, 5.07 on Prothrombin and 5.27 on Serine protease 1.

For the molecule `N=C(N)c1cccc(C(=O)NCC(=O)NCC2CCC(CN)CC2)c1` (stereo unspecified), at Serine protease 1, the negative logarithm of the Ki (pKi) is 4.64.

As to `N=C(N)c1cccc(C(=O)N[C@@H](C(=O)N2CCC(C(=O)c3ccccc3)CC2)c2ccccc2)c1`, the pKi on Prothrombin was 5.90; on Serine protease 1 it was 6.49.

For `N=C(N)c1cccc(C(=O)N[C@@H](C(=O)NCc2ccc(CN)cc2)c2ccccc2)c1`, the negative logarithm of the Ki (pKi) was 6.30 at Coagulation factor X, 4.59 on Prothrombin and 5.39 at Serine protease 1.

`N=C(N)c1cccc(C(=O)N[C@H](Cc2ccccc2)C(=O)NCC2CCC(CN)CC2)c1` (stereo partly specified): the pKi on Coagulation factor X is 4.59; at Serine protease 1 it was 4.76.

With `N=C(N)c1cccc(C(=O)N[C@@H](C(=O)NCC2CCC(CN)CC2)C2CCCCC2)c1` (stereo partly specified), the figures for the pKi at Coagulation factor X and on Serine protease 1 were 6.30 and 5.07, respectively.

In the case of `N=C(N)c1cccc(C(=O)N[C@@H](C(=O)N2CCN(C(=O)c3ccccc3)CC2)c2ccccc2)c1`, the pKi on Prothrombin is 5.10; on Serine protease 1 it was 6.34.

Take `CC(C)[C@@H](NC(=O)c1cccc(C(=N)N)c1)C(=O)NCC1CCC(CN)CC1` (stereo partly specified): the pKi on Serine protease 1 was 4.79.

On to `N=C(N)c1cccc(C(=O)N[C@H](C(=O)NCC2CCC(CN)CC2)C2CCCCC2)c1` (stereo partly specified), for which the pKi on Coagulation factor X was 5.11; at Serine protease 1, 5.44.

Take `N=C(N)c1cccc(C(=O)N[C@@H](C(=O)N2CCN(c3ccc(F)cc3)CC2)c2ccccc2)c1`: the pKi on Coagulation factor X was 7.82; at Prothrombin it was 5.42; on Serine protease 1, 5.90.

`Cc1ccc(CNC(=O)[C@H](NC(=O)c2cccc(C(=N)N)c2)c2ccccc2)cc1`: the figures for the pKi on Coagulation factor X and on Serine protease 1 were 7.38 and 5.31, respectively.

For `N=C(N)c1cccc(C(=O)N[C@@H](Cc2ccccc2)C(=O)NCC2CCC(CN)CC2)c1` (stereo partly specified), the negative-log Ki (pKi) was 4.47 on Coagulation factor X and 4.90 on Serine protease 1.

In the case of `N=C(N)c1cccc(C(=O)N[C@@H](C(=O)N2CCN(c3ccccc3)CC2)c2ccccc2)c1`, the negative-log Ki (pKi) at Coagulation factor X was 7.80; on Prothrombin, 5.76; on Serine protease 1, 6.47.

Consider `N=C(N)c1cccc(C(=O)NC(C(=O)NCC2CCC(CN)CC2)c2cccc(Cl)c2)c1` (stereo in doubt; 9), for which the pKi was 6.52 at Coagulation factor X and 5.41 at Serine protease 1.

On to `N=C(N)c1cccc(C(=O)NC(C(=O)NCC2CCC(CN)CC2)c2cccc(Cl)c2)c1` (stereo in doubt; 11), for which the negative logarithm of the Ki (pKi) on Coagulation factor X was 6.52; on Serine protease 1 it was 5.29.

Broadly, the pKi is −log10 of the Ki, conventionally taken in molar units. Low values mean a high Ki, high ones a low Ki.
